# Diaph act CS: diaphorase activation or chemical reduction counter-screen. Diaphorase/resazurin coupled assay, resorufin fluorescence, 16 min; hits give high values; 1 = vehicle wells, 0 = NADH-free wells. activation factor at 20 µM. actives 0.005% (n = 190,000);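 active = diaphorase activity raised at least twofold by the compound at 20 µM; inactive = activation factor below 2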
#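 Material: Purified diaphorase enzyme from Clostridium kluyveri | Buffer or medium: 50 mM HEPES pH 7.4 with 4.542 mM MgCl2, 0.005% Tween 20 | Times: 16 min enzyme reaction, ambient temperature | Signal: Red resorufin fluorescence at 544/590 nm excitation/emission | Measure: Increased resorufin signal from activators or reducing compounds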
# HMGR II inh: inhibitors of class II HMG-CoA reductase from Enterococcus faecalis. purified E. faecalis HMGR, NADPH absorbance 340 nm kinetic. AID 1066. inhibition, % at 10 µM. actives 0.41% (n = 190,000);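 active = inhibition above a set limit, the median over all tested compounds plus 3 SD, cut at about 9.5% in these data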;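 also: enzyme runs in reverse so mevalonate oxidation gives rising NADPH absorbance; 0% = complete reaction with DMSO and 100% = background rate lacking mevalonate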
# p47phox inh: inhibitors of human p47phox binding. P14598. p47phox/p22phox peptide binding, fluorescence polarization, 2 h. inhibition, % at 24.7 µM. actives 0.53% (n = 220,000). AID 1274;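 active = inhibition above about 30%, limit read from the data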;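 also: 0% = p47phox with labelled peptide and 100% = labelled peptide alone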
# Diaph inh CS: inhibits diaphorase or chemically oxidizes, flagging diaphorase assay artifacts; diaphorase resazurin-to-resorufin fluorescence, NADH, 16 min; bacterial (C. kluyveri) enzyme, not human; inhibition, % at 20 µM; actives 0.69% (n = 190,000);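 active = primary screen inhibition at 20 µM above a set limit, cut at about 50% in these data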;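 also: plate controls were DMSO with full reaction for no effect and wells lacking NADH for full effect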
#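 Test system: bacterial diaphorase enzyme (C. kluyveri); Quantity: 0.14 U/mL diaphorase, enzyme working solution; Times: reaction incubation of 16 min at room temperature; Measured by: fluorescence of resorufin formed from resazurin, Ex 544/Em 590 nm; Benchmarks: positive control minus NADH, DMSO neutral control.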
# ABCG2 inh: blocks JC-1 efflux by human ABCG2 transporter; Q9UNQ0; IgMXP3 cells, flow cytometry; inhibition, % at 6.6 µM; actives 0.1% (n = 190,000);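 active = inhibition above 80%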;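 also: 0% = DMSO and 100% = nicardipine control wells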
#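 Incubation: cells with compound and JC-1, 10 min at 25 °C, rotating, no wash / Test system: IgMXP3 (ABCG2) plus far-red-tagged CCRF-Adr (ABCB1) cells / Compound dosing: one concentration, 6.6 µM final / Also added: JC-1 fluorescent substrate / Evaluation: efflux inhibition in percent versus controls / Detection: flow cytometry, 530 nm JC-1 signal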
# ABCB1 inh: human ABCB1 inhibition, ABCG2 as counter-screen. inhibition, % at 6.6 µM. actives 0.067% (n = 190,000). CCRF-Adr cells, JC-1 efflux, flow cytometry; in the data active = inhibition above about 40%;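 also: 0% = vehicle and 100% = reference inhibitor; higher value means more JC-1 retained so stronger ABCB1 efflux block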
# * = called active by the depositor; . = no result shown. This is a sample that favours compounds with a hit; in the whole collection about 1.6% have one here.
SMILES,Diaph act CS,HMGR II inh,p47phox inh,Diaph inh CS,ABCG2 inh,ABCB1 inh
Cc1ccc(NC(=O)COC(=O)CN2C(=O)NC(C)(C)C2=O)cc1S(=O)(=O)N1CCOCC1,1.1,9.7*,-3,-10,-1,0
Cc1ccc2c(Cl)cc(Cl)c(OCC(=O)NCc3ccco3)c2n1,0.5,1,2,54*,0,0
COc1ccc(OC)c(C2CC(=O)N3CN(c4cccc(Cl)c4)CSC3=C2C#N)c1 (stereo unspecified),0.5,2,-17,46,0,0
COCC(=O)N1CCCC(C(=O)c2ccc3c4c(cccc24)CC3)C1 (stereo unspecified),0.9,-2,-6,14,5,1
O=C(COC(=O)Cc1cccc(C(F)(F)F)c1)NCC1CCCO1 (stereo unspecified),0.8,-5,65*,19,-1,0
CCC1S/C(=N/C(=O)NC2CCCCC2)NC1=O (stereo unspecified),1,10*,-15,3,2,0
O=C1c2ccccc2-c2onc3ccc(N4CCCC4)c1c23,0.7,2,-229,33,1,2
c1coc(-c2nnc(-c3ccc4c(c3)OCO4)o2)c1,0.9,-4,-12,10,0,0
CCOc1ccc(N2C(=O)CC(SCCN)C2=O)cc1 (stereo unspecified),0.9,-1,-8,7,0,0
NS(=O)(=O)c1ccc(CCNC(=O)CC(NC(=O)c2ccccc2Cl)c2ccccc2)cc1 (stereo unspecified),.,.,0,.,.,.
CN1C(=O)N(C)c2ccc(C=O)c3cccc1c23,0.6,-2,-11,37,35,2
CC(=O)Oc1ccc(N2C(=O)CCC2=O)cc1,0.9,-3,-4,9,7,-1
FC(F)c1nc2ccccc2[nH]1,0.9,0,-1,11,20,-1
Cc1cc(NC(=O)c2ccccc2)ncc1NC(=O)c1cccs1,0.8,0,4,19,4,1
CC1(C)CC(=O)C(C(=O)/C=C/c2ccco2)C(=O)C1,1.1,-4,-1,-8,3,1
Cc1cc(-c2n[nH]c(=S)n2/N=C/c2cc([N+](=O)[O-])ccc2Cl)n[nH]1,0.5,-6,13,50*,-11,-2
Fc1ccccc1N1CCN(C(c2ccncc2)c2nnnn2C2CCCC2)CC1 (stereo unspecified),0.7,-4,-6,28,0,0
CCCc1ccc(/C=C2\C(=O)c3ccccc3C(O)=C2C(=O)OCC)cc1,0.5,-2,3,46,-2,7
Cc1ccc[n+](CC(=O)c2ccc(NC(=O)c3ccccc3)cc2)c1,1,-5,-3,2,7,1
NC(N)=N/N=C/c1ccc(OCc2ccc(Cl)cc2)cc1,1.5,1,54*,-53,18,1
O=C(Nc1nnc(-c2ccc3c(c2)CCCC3)o1)c1c(F)cccc1F,0.9,10*,7,8,0,0
COc1ccc(CCNc2nnc(Sc3nnnn3-c3ccccc3)s2)cc1OC,0.9,-3,-9,10,-3,-3
CCOC(=O)c1cnc2ccc(C(=O)OC)cc2c1Nc1cccc(C(=O)O)c1,1,-8,42*,3,9,2
O=C(O)c1ccc2nc(-c3ccco3)c(-c3ccco3)nc2c1,0.2,-6,-3,84*,-1,0
COc1ccc(NS(=O)(=O)c2cc(NC(=O)c3cnc(C)cn3)ccc2N2CCCC2)cc1,0.8,-7,-45,23,17,3
CC(=O)c1ccc(N2Cc3ccccc3C2=NC(=O)c2cccs2)cc1,0.9,-1,38*,9,1,0
C=CCn1c(SC(C)C(=O)NCc2ccc3c(c2)OCO3)nnc1C1CCCCC1 (stereo unspecified),1.1,3,3,-13,0,0
